Source: ChEMBL document CHEMBL1147807, “Identification of 2-acylaminothiophene-3-carboxamides as potent inhibitors of FLT3” (Bioorg Med Chem Lett, 2006)

Tests used:
[1] = molecular target: T1, Serine/threonine-protein kinase D2 (Homo sapiens) (UniProt Q9BZL6); assay: Inhibition of human PKD2 at 3 uM in presence of 10 uM ATP
T1 sequence (whole entry): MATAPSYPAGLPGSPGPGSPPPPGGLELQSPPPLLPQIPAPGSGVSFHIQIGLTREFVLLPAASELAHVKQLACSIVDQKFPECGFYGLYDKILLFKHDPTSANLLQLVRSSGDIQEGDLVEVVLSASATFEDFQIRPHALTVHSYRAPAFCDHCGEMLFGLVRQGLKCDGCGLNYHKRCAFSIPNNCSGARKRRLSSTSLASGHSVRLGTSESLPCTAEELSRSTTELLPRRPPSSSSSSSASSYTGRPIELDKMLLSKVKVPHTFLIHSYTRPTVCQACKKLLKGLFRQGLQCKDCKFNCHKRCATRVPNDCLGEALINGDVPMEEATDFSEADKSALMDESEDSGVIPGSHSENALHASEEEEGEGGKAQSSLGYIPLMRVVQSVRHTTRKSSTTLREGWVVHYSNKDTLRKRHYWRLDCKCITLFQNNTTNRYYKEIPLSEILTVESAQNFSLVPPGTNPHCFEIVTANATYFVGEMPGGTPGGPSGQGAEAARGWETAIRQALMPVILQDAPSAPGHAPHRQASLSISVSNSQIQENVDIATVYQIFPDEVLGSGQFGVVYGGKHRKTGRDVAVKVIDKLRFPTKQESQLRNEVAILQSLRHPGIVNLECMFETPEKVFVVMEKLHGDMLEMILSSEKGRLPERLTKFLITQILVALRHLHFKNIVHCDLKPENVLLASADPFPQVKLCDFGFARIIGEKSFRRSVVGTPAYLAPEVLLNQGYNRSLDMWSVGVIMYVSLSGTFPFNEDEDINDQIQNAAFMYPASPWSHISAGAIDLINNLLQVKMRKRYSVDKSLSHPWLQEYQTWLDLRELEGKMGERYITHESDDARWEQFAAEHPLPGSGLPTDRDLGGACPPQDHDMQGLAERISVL
Outline: (§1)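 Selectivity panel run at a single compound concentration of 3 µM with 10 µM ATP. Read-out is % inhibition of each kinase. Values are averages of duplicate experiments.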

[2] = molecular target: Tyrosine-protein kinase ABL1 (Homo sapiens) (UniProt P00519); assay: Inhibition of human Abl kinase at 3 uM in presence of 10 uM ATP; outline: as §1
Sequence of Tyrosine-protein kinase ABL1 (Homo sapiens) (P00519 whole entry): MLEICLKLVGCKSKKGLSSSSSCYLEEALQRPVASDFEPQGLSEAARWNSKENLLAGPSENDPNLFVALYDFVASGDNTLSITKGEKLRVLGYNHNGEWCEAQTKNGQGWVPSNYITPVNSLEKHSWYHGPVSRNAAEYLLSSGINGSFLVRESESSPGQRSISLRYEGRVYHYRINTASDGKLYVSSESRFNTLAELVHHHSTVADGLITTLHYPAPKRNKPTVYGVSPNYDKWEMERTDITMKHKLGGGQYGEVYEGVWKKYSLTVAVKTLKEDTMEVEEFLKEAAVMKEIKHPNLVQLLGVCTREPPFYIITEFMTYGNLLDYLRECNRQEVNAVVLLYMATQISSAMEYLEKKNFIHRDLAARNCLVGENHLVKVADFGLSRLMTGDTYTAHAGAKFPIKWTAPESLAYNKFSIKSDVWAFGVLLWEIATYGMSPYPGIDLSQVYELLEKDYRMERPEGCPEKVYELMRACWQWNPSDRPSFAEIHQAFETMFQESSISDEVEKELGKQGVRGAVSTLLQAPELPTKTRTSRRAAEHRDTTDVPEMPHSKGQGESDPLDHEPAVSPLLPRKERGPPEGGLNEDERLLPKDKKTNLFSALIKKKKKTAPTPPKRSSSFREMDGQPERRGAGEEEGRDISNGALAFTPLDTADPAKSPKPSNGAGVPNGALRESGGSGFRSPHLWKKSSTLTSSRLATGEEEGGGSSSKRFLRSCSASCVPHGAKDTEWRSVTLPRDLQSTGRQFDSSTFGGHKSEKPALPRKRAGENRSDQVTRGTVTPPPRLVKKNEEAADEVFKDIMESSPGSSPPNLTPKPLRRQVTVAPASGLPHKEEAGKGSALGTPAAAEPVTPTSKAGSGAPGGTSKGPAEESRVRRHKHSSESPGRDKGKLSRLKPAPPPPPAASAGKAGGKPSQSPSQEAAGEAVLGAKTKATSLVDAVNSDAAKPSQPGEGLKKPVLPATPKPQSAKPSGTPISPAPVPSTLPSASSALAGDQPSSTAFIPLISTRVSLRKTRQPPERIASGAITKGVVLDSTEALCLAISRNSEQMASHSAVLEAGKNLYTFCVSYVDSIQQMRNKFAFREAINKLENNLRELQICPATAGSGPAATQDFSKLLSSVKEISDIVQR

[3] = molecular target: T2, Serine/threonine-protein kinase Chk1 (Homo sapiens) (UniProt O14757); assay: Inhibition of human CHK1 at 3 uM in presence of 10 uM ATP; outline: as §1
T2 sequence (whole entry): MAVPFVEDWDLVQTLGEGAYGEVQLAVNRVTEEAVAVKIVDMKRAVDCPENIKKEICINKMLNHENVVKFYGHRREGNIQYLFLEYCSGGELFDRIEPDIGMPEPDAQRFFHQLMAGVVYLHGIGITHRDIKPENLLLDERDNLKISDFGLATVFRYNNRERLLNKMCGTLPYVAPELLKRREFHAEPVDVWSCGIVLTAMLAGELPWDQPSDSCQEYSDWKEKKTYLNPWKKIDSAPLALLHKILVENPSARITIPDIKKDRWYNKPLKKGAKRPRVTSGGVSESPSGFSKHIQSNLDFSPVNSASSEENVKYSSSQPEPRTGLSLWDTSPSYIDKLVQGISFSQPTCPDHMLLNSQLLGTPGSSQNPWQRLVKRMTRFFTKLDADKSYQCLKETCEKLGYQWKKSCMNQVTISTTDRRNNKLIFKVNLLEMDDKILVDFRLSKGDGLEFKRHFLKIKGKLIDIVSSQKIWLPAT

[4] = molecular target: Ribosomal protein S6 kinase alpha-1 (Homo sapiens) (UniProt Q15418); assay: Inhibition of human Rsk1 at 3 uM in presence of 10 uM ATP; outline: as §1
Sequence of Ribosomal protein S6 kinase alpha-1 (Homo sapiens) (Q15418 whole entry): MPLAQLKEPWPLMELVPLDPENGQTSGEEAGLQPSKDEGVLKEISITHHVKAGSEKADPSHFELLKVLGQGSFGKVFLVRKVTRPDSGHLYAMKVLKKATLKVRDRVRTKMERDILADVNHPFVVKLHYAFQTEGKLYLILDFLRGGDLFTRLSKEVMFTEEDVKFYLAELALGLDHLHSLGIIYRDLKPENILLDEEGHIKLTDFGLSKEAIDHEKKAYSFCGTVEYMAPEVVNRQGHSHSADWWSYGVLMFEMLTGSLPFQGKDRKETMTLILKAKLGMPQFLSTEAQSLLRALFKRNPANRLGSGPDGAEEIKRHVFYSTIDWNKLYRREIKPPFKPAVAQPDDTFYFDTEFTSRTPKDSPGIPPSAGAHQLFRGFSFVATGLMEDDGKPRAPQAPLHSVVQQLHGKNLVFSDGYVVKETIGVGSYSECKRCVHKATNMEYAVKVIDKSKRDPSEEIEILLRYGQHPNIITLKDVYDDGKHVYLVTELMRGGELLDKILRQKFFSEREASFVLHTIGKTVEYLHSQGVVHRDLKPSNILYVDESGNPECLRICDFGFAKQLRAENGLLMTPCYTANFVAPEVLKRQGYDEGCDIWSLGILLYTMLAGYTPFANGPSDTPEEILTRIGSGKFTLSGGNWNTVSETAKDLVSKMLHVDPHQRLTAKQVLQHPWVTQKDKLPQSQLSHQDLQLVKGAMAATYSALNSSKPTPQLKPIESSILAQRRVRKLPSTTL

[5] = molecular target: Cyclin-dependent kinase 7/ cyclin H (Homo sapiens) (UniProt P51946+P50613); assay: Inhibition of human CDK7/cyclin H/MAT1 at 3 uM in presence of 10 uM ATP; type: protein-complex assay; outline: as §1
[6] = molecular target: T3, Cytoplasmic tyrosine-protein kinase BMX (Homo sapiens) (UniProt P51813); assay: Inhibition of human Bmx kinase at 3 uM in presence of 10 uM ATP; outline: as §1
T3 sequence (whole entry): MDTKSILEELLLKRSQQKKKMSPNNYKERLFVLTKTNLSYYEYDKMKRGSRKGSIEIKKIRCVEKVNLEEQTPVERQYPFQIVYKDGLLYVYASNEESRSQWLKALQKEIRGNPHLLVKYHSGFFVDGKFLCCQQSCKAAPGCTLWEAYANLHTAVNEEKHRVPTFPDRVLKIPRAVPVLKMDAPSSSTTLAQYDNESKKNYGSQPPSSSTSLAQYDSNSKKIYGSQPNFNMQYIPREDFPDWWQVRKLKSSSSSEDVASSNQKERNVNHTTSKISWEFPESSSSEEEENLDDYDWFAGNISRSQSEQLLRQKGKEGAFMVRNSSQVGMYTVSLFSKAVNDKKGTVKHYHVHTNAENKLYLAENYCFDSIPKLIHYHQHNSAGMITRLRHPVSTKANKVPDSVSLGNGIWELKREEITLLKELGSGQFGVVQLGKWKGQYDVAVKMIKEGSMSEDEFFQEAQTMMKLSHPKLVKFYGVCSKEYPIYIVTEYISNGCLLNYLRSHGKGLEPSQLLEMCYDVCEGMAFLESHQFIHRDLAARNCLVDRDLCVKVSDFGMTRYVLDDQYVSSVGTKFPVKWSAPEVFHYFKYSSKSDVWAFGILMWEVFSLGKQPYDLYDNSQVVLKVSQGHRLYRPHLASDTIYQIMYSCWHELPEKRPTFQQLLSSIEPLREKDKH

[7] = molecular target: RAF proto-oncogene serine/threonine-protein kinase (Homo sapiens) (UniProt P04049); assay: Inhibition of human c-RAF at 3 uM in presence of 10 uM ATP; outline: as §1
Sequence of RAF proto-oncogene serine/threonine-protein kinase (Homo sapiens) (P04049 whole entry): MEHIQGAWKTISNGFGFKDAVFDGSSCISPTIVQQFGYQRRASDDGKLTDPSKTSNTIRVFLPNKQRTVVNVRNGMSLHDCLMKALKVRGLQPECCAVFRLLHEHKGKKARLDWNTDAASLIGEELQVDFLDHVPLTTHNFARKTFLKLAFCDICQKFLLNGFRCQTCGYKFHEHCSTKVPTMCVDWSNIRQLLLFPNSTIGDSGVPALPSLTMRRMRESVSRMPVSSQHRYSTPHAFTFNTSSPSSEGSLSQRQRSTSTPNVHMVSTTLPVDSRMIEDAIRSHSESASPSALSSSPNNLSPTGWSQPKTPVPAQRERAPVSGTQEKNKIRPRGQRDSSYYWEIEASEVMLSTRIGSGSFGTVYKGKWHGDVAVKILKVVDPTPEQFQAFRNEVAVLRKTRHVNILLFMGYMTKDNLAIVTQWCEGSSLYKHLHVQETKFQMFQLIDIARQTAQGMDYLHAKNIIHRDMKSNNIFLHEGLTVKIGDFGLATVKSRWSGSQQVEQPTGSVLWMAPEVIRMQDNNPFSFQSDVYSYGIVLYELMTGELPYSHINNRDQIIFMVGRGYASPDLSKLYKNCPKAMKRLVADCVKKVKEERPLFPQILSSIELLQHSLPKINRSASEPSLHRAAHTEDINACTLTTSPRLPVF

**Q.** What does the source list for `COc1ccc(C(=O)Nc2sc3c(c2C(N)=O)CCCC3)cc1OC`?
**A.** inhibition [1]: -7%; inhibition [2]: 21%; inhibition [3]: -7%; inhibition [4]: 3%; inhibition [5]: -1%; inhibition [6]: 9%; inhibition [7]: -1%
